Measurements reported in ChEMBL document CHEMBL1151181, “New sesterterpenes from the Antarctic sponge Suberites sp” (2004).

Assays:
Format in all cases: functional
Escherichia coli = experiment: Antimicrobial activity against Escherichia coli at 25 ug by paper-disk method; conditions: read-out: IZ
How it was run: (§1)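 Paper-disk diffusion assay with 25 µg of compound per disk; activity read as diameter of the growth-inhibition zone in mm. The Streptococcus strain is given only as Streptococcus sp.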

Candida albicans = experiment: Antimicrobial activity against Candida albicans at 25 ug by paper-disk method; conditions: read-out: IZ; how it was run: as §1
Bacillus subtilis = experiment: Antimicrobial activity against Bacillus subtilis at 25 ug by paper-disk method; conditions: read-out: IZ; how it was run: as §1
K562 = experiment: Cytotoxicity against human K562 cells by MTT method; conditions: read-out: LC50 (the source's name)
How it was run: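 Human leukemia K562 cell line, MTT read-out; value expressed as LC50 in µg/mL.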

Streptococcus = experiment: Antimicrobial activity against Streptococcus at 25 ug by paper-disk method; conditions: read-out: IZ; how it was run: as §1
Staphylococcus aureus = experiment: Antimicrobial activity against Staphylococcus aureus at 25 ug by paper-disk method; conditions: read-out: IZ; how it was run: as §1

CC(=O)O[C@@H]1C[C@@]2(C)CC(c3ccc(C)c(O)c3)=CC[C@H]2[C@@]2(C)CCCC(C)(C)[C@H]12 [SUBERIPHENOL]
zone of inhibition at 25 µg/disc (Escherichia coli): < 3 mm
zone of inhibition at 25 µg/disc (Candida albicans): < 3 mm
zone of inhibition at 25 µg/disc (Bacillus subtilis): < 3 mm
CC50 (K562): > 100 µg/mL
zone of inhibition at 25 µg/disc (Streptococcus): < 3 mm
zone of inhibition at 25 µg/disc (Staphylococcus aureus): < 3 mm

CC(=O)O[C@@H]1C[C@@]2(C)CC([C@@H]3CC(=O)C(C)=C[C@H]3O)=CC[C@H]2[C@@]2(C)CCCC(C)(C)[C@H]12 [SUBERITENONE C]
zone of inhibition at 25 µg/disc (Escherichia coli): < 3 mm
zone of inhibition at 25 µg/disc (Candida albicans): < 3 mm
zone of inhibition at 25 µg/disc (Bacillus subtilis): < 3 mm
CC50 (K562): > 100 µg/mL
zone of inhibition at 25 µg/disc (Streptococcus): < 3 mm
zone of inhibition at 25 µg/disc (Staphylococcus aureus): < 3 mm

CC(=O)O[C@@H]1C=C(C)C(=O)C[C@H]1[C@@]1(O)CC[C@@H]2[C@@](C)(C[C@@H](OC(C)=O)[C@H]3C(C)(C)CCC[C@]23C)C1
zone of inhibition at 25 µg/disc (Escherichia coli): < 3 mm
zone of inhibition at 25 µg/disc (Candida albicans): < 3 mm
zone of inhibition at 25 µg/disc (Bacillus subtilis): < 3 mm
zone of inhibition at 25 µg/disc (Streptococcus): < 3 mm
zone of inhibition at 25 µg/disc (Staphylococcus aureus): < 3 mm
